Experimental findings from ChEMBL document CHEMBL4266015, “Scaffold Ranking and Positional Scanning Identify Novel Neurite Outgrowth Promoters with Nanomolar Potency” (2018) are described below.

Assay type in all cases: functional, Hippocampal neurone
Assay [1] can be described thus: Induction of neurite outgrowth in rat hippocampal neurons assessed as neurite total length at 125 ng/ml after 48 hrs relative to control. Summed up: (§1)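 E18 rat hippocampal neurons were plated on PDL at 1800 cells/well in NbActive4, adhered 2 h, then treated with compound prediluted in medium at 4× final for 48 h. Cells were fixed, stained for βIII-tubulin, imaged and auto-traced. Mean neurite total length is a percentage of DMSO vehicle wells on the same plate. ML-7 was the positive control and plates with Z-factor >0.5 were accepted.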

Assay [2] in a line: Induction of neurite outgrowth in rat hippocampal neurons assessed as neurite total length at 31.25 ng/ml after 48 hrs relative to control. Summed up: as §1
A short description of assay [3]: Induction of neurite outgrowth in rat hippocampal neurons assessed as neurite total length after 48 hrs. The method in brief:
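Dissociated E18 rat hippocampal neurons were seeded on PDL-coated plates at 1800 cells/well in NbActive4 and allowed to adhere 2 h. Compounds were prediluted in medium at 4× final and added, then cells were grown 48 h (2 DIV). Wells were fixed, immunostained for βIII-tubulin and imaged by automated tracing. ED200% and ED300% values were linearly interpolated from dose-response curves of mean neurite total length.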

Assay [4] is described as follows: Induction of neurite outgrowth in rat hippocampal neurons assessed as neurite total length at 250 ng/ml after 48 hrs relative to control. Summed up: as §1
Assay [5] in a line: Induction of neurite outgrowth in rat hippocampal neurons assessed as neurite total length at 15.625 ng/ml after 48 hrs relative to control. Summed up: as §1
Assay [6] in a line: Induction of neurite outgrowth in rat hippocampal neurons assessed as neurite total length at 500 ng/ml after 48 hrs relative to control. The method in brief:
as §1

A short description of assay [7]: Induction of neurite outgrowth in rat hippocampal neurons assessed as neurite total length at 62.5 ng/ml after 48 hrs relative to control. Summed up: as §1

In the case of `CCC(C)C1=N[C@@H](CCCCN2C[C@@H](c3ccccc3)N(CC3CCC(C)CC3)C2=S)CN1` (stereo partly specified), the Activity in assay [1] was 301.9%; in assay [2] it was 256.2%; in assay [4], 255.9%; in assay [5], 190%; in assay [6], 279.8%; in assay [7] it was 296.7%. For the same compound, the ED200 in assay [3] came out at 5 nM. For the same compound, the ED300 in assay [3] was 54 nM.
Take `CC1CCC(CN2C(=S)N(CCCC[C@H]3CNC(C4CCCC4)=N3)C[C@H]2c2ccccc2)CC1` (stereo partly specified): the Activity came to 286.2% in assay [1]; 271.9% in assay [2]; 270.8% in assay [4]; 251% in assay [5]; 229.6% in assay [6]; 305.6% in assay [7]. The ED200 in assay [3] amounted to 2 nM. In assay [3], the ED300 is listed as >520 nM.
